What was measured:
HEK293 [1] = test: Inhibition of TNF-alpha-induced NFkappaB activation in human HEK293 cells at 50 uM after 6 hrs by luciferase assay relative to control; type: cell-based
Summary of the method: (§1)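 Cells incubated 6 h with TNFα plus test compound, then luciferase activity measured. Results expressed as percent of TNFα-treated control. Screening concentration 50 μM.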

[2] = target: T1, Nitric oxide synthase, inducible (Mus musculus) (UniProt P29477); test: Inhibition of iNOS-mediated nitric oxide production in LPS-stimulated mouse RAW 264.7 cells assessed as cell survival at 50 uM pretreated 15 mins before LPS challenge measured after 20 hrs relative to control; type: cell-based
T1 sequence (whole entry): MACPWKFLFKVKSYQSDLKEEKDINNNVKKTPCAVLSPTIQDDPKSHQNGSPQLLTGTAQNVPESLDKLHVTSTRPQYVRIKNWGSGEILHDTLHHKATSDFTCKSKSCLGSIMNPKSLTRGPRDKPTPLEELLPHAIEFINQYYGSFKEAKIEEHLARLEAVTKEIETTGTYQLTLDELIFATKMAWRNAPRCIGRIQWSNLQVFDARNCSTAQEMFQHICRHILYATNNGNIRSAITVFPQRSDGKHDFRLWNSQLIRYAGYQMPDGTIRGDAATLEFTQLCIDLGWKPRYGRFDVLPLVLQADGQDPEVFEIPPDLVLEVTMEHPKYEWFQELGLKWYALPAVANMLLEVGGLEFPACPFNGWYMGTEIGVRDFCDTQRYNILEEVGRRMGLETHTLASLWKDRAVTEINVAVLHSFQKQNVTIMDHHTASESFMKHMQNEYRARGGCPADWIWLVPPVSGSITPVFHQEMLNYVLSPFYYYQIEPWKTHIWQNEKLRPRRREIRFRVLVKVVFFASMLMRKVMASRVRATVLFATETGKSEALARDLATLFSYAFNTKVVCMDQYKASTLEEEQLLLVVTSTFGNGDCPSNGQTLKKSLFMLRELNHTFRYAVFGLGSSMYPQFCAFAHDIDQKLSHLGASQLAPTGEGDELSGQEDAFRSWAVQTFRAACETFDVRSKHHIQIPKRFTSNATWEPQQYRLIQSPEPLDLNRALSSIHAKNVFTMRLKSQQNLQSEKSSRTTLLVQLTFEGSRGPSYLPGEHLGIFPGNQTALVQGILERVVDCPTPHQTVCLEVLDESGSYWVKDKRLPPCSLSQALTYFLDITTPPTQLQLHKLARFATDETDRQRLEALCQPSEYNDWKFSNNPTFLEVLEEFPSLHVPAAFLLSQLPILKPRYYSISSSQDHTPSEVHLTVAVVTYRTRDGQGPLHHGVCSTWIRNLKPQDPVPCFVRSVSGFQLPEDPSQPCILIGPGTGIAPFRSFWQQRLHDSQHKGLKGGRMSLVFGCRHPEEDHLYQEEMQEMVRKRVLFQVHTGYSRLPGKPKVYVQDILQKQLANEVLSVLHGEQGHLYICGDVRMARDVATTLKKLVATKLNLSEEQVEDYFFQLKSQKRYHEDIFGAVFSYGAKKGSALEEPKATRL
Summary of the method: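 RAW 264.7 cells were incubated at 37°C, 5% CO2 for 24 h. They were then exposed to compound for 15 min before LPS (1 μg/mL) was added for 20 h. Cytotoxicity was measured by SRB staining under the same conditions. Survival is expressed as % relative to vehicle-treated controls at 50 μM.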

[3] = target: T1, Nitric oxide synthase, inducible (Mus musculus); test: Inhibition of iNOS-mediated nitric oxide production in LPS-stimulated mouse RAW 264.7 cells at 50 uM pretreated 15 mins before LPS challenge measured after 20 hrs relative to control; type: cell-based
Summary of the method: (§2)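 RAW 264.7 cells cultured 24 h at 37°C, then given serially diluted compounds for 15 min before LPS (1 μg/mL) for 20 h. Nitrite in the medium measured with Griess reagent at 540 nm against a sodium nitrite standard curve. Cytotoxicity checked by SRB under the same conditions.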

HEK293 [4] = test: Inhibition of TNF-alpha-induced NFkappaB activation in human HEK293 cells assessed as cell survival at 50 uM after 6 hrs by luciferase assay relative to control; type: cell-based
[5] = Inhibition of TNF-alpha-induced NFkappaB activation in human HEK293 cells after 6 hrs by luciferase assay; type: cell-based; settings: HEK293, 6 h; summary of the method: as §1
Aromatase = target: T2, Aromatase (Homo sapiens, UniProt P11511); test: Inhibition of aromatase at 50 uM after 10 mins preincubation by plate reader relative to control
T2 sequence (P11511 whole entry): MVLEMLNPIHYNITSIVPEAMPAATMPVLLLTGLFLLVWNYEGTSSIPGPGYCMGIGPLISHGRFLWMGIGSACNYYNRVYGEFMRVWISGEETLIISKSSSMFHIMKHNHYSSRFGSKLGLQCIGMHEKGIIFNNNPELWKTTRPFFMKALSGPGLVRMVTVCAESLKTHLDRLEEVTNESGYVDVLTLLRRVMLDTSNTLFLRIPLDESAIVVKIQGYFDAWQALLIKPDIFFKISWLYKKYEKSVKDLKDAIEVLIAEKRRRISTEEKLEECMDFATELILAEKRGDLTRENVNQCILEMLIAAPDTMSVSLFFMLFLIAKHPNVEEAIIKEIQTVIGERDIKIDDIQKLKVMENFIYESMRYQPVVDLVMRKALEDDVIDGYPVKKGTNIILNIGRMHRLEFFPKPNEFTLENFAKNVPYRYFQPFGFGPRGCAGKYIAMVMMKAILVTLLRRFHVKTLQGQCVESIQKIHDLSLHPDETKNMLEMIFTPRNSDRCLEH
Summary of the method: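 CYP19 enzyme. Compound pre-incubated 10 min with an NADPH-regenerating system (NADP+, glucose 6-phosphate, G6PDH, MgCl2, albumin) in 50 mM potassium phosphate pH 7.4. Enzyme and 0.4 μM dibenzylfluorescein substrate then added, 30 min at 37 °C. Quenched with 2 N NaOH and incubated a further 2 h at 37 °C. Fluorescence read at ex 485/em 530 nm. Compound tested at 50 μM.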

[6] = target: NAD(P)H dehydrogenase [quinone] 1 (Mus musculus) (UniProt Q64669); test: Induction of quinone reductase 1 activity in mouse Hepa-1c1c7 cells at 50 uM by MTT assay relative to untreated control; type: cell-based
NAD(P)H dehydrogenase [quinone] 1 (Mus musculus), sequence (Q64669 whole entry): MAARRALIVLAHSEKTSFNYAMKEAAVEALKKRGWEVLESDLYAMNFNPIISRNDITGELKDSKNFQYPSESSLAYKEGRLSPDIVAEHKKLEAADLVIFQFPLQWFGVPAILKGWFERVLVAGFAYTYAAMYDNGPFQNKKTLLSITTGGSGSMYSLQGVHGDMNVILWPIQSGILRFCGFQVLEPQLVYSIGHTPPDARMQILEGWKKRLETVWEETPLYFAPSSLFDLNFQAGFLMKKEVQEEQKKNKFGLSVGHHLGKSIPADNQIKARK
Summary of the method: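 Hepa 1c1c7 murine hepatoma cells treated with compound at 50 μM. QR1 measured by NADPH-dependent, menadiol-mediated reduction of MTT to formazan. Protein measured by crystal violet staining of identical plates. Specific activity is nmol formazan per mg protein per min. Induction ratio is treated versus DMSO-treated control.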

[7] = target: NAD(P)H dehydrogenase [quinone] 1 (Mus musculus) (UniProt Q64669); test: Induction of quinone reductase 1 activity in mouse Hepa-1c1c7 cells assessed as cell survival at 50 uM by MTT assay relative to control; type: cell-based
[8] = target: T3, Nitric oxide synthase, inducible (Mus musculus, UniProt P29477); test: Inhibition of iNOS-mediated nitric oxide production in LPS-stimulated mouse RAW 264.7 cells pretreated 15 mins before LPS challenge measured after 20 hrs relative to control; type: cell-based; summary of the method: as §2
T3 sequence (P29477 whole entry): T1 sequence (whole entry)

MCF7 = test: Antiproliferative activity against human MCF7 cells assessed as survival at 50 uM after 72 hrs by SRB assay relative to control; type: functional; settings: MCF7, 72 h, read-out: Survival
Summary of the method: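 MCF7 cells (1 × 10^4 per well) were plated onto compound and kept at 37°C, 5% CO2 for 72 h. Cells were fixed in 10% TCA for 30 min and stained with 0.4% SRB in 1% acetic acid for 30 min. Bound dye was dissolved in 10 mM Tris (pH 10.0) and read at 515 nm. Survival is given as % of DMSO-treated controls, screened at 50 μM.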

[9] = target: NAD(P)H dehydrogenase [quinone] 1 (Mus musculus) (UniProt Q64669); test: Induction of quinone reductase 1 in mouse Hepa 1c1c7 cells assessed as concentration of compound required to double enzyme activity by MTT assay; type: cell-based
Summary of the method: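 Dose-response in Hepa 1c1c7 cells, run for substances with induction ratio >2 at 50 μM. QR1 activity measured as menadiol-mediated, NADPH-dependent MTT reduction to formazan, normalised to crystal violet protein content. CD is the concentration that doubles specific activity relative to DMSO control.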

Row | Compound | inhibition (HEK293 [1]) [%] | Survival [2] [%] | inhibition [3] [%] | Survival (HEK293 [4]) [%] | IC50 [5] [µM] | inhibition at 50 µM (Aromatase) [%] | Ratio [6] | Survival [7] [%] | IC50 [8] [µM] | viability at 50 µM (MCF7) [%] | CD [9] [µM]
1 | COC(=O)[C@H]1Cc2c([nH]c3ccccc23)CN1 | 58.4 | 116 | 7.2 | 60.3 | 22.1 | 14.3 | 1.1 | 115 | – | – | –
2 | COC(=O)[C@H]1Cc2c([nH]c3ccccc23)CN1Cc1ccc(O)cc1 | 33.5 | 87.3 | 63.7 | 122 | – | 38.7 | 1.8 | 98.6 | 37.5 | 100 | –
3 | O=C(O)[C@@H]1Cc2c([nH]c3ccccc23)CN1CC1CC1 | 33.7 | 135 | -7 | 234 | – | 30.2 | 2.4 | 90.7 | – | 108 | 27.6
4 | COC(=O)[C@@H]1Cc2c([nH]c3ccccc23)CN1Cc1ccc(OCc2ccccc2)cc1 | 24.7 | 93.9 | 58 | 99.7 | – | 28 | 1.8 | 72.8 | 39.2 | – | –
5 | O=C(O)[C@H]1Cc2c([nH]c3ccccc23)CN1S(=O)(=O)c1ccc(Br)cc1 | 50.9 | 103 | 56.2 | 252 | – | 32.3 | 1.3 | 88.3 | 46.1 | 91.2 | –
6 | O=C(O)[C@@H]1Cc2c([nH]c3ccccc23)CN1S(=O)(=O)c1ccc(Br)cc1 | 55.4 | 80.6 | 50 | 247 | – | 23.2 | 1.3 | 97.8 | 49.7 | 77 | –
7 | COC(=O)[C@H]1Cc2c([nH]c3ccccc23)CN1Cc1ccc(OCc2ccccc2)cc1 | 40.5 | 86.8 | 75.9 | 91 | – | 27.3 | 1.4 | 85.4 | 29.4 | 96.7 | –
8 | C#CCN1Cc2[nH]c3ccccc3c2C[C@@H]1C(=O)OC | 43.6 | 114 | 41.1 | 227 | – | 31.7 | 2 | 77.2 | – | – | 50
9 | C=CCOC(=O)N1Cc2[nH]c3ccccc3c2C[C@H]1C(=O)O | 35.6 | 135 | -6.3 | 109 | – | 38.4 | 2.4 | 82.9 | – | – | 26.5
10 | C=CCOC(=O)N1Cc2[nH]c3ccccc3c2C[C@@H]1C(=O)OC | 50.7 | 91.6 | 57.1 | 97.6 | – | 35.1 | 2.8 | 77.3 | 27.7 | 69.5 | 15.9
11 | COC(=O)[C@@H]1Cc2c([nH]c3ccccc23)CN1S(=O)(=O)c1ccc(Br)cc1 | 32.8 | 89.2 | 70.6 | 186 | – | 36.7 | 0.2 | 36.4 | 23.1 | -2.1 | –
12 | Cc1ccc(S(=O)(=O)N[C@@H](Cc2ccccc2)C(=O)CCl)cc1 [TPCK] | – | – | – | – | 4.9 | – | – | – | – | – | –
13 | C#CCN1Cc2[nH]c3ccccc3c2C[C@H]1C(=O)O | 50.2 | 126 | 7 | 228 | – | 30.5 | 2.2 | 91.9 | – | 112 | 18.7

Reference: ChEMBL document CHEMBL1914395, “Design, synthesis, and biological evaluation of callophycin A and analogues as potential chemopreventive and anticancer agents” (Bioorg Med Chem, 2011)
